Consider one compound from ChEMBL document CHEMBL5543124, “Lead Compound Development of SRC-3 Inhibitors with Improved Pharmacokinetic Properties and Anticancer Efficacy” (J Med Chem, 2024).

Each structure is given as a SMILES string. Activity calls are given as the source filed them. The calls are words filed in the database; no cut-off is given here.

In assay [1] the test system is MCF7. Briefly: Cytotoxicity against human MCF7 cells assessed as inhibition of cell growth incubated for 72 hrs by MTT assay. The format is functional, cell-based. The conditions noted are these: MCF7, 72 h.
Assay [2] relates to LNCaP. Put plainly: Antitumor activity against human LNCaP cells xenografted in SCID mouse assessed as increase in cleaved caspase-3 expression at 10 mg/kg,ip administration measured after 4 weeks by immunohistochemical analysis. The format is functional, organism-based. The procedure, abridged: (§1)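 LNCaP subcutaneous xenograft tumors in SCID mice, collected at the end of 4 weeks of 10 mg/kg ip daily dosing or vehicle. IHC for Ki67 and cleaved caspase 3 run on eight tumors from eight mice, at least five fields each; positive cells counted; mean ± SEM reported.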

The subject of assay [3] is LNCaP. Briefly: Antitumor activity against human LNCaP cells xenografted in SCID mouse assessed as increase in positive cells of cleaved caspase-3 at 10 mg/kg,ip administration measured after 4 weeks by immunohistochemical analysis. Format: functional. Put shortly:
as §1

Assay [4] has as its system LNCaP. Briefly: Antitumor activity against human LNCaP cells xenografted in SCID mouse assessed as reduction in microvascular density at 10 mg/kg,ip administration measured after 4 weeks by immunohistochemical analysis relative to control. The arrangement: scale not given: the % may be the effect or the level left. The format is functional. The procedure, abridged: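 LNCaP xenografts were grown subcutaneously on both flanks of male SCID mice and treated i.p. at 10 mg/kg once daily for 4 weeks, starting 4 weeks after inoculation, with a vehicle control. Tumors were collected at the end of treatment for CD31 immunohistochemistry. Microvascular structures were counted in at least five areas per tumor, using eight tumors from eight mice. Data are mean ± SEM.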

Assay [5] relates to MDA-PCa-118b. Put plainly: Antitumor activity against patient derived MDA-PCa-118b cells xenografted in SCID mouse assessed as reduction in tumor burden in femur at 10 mg/kg,ip administration measured after 4 weeks by hematoxylin and eosin staining based analysis. The format is functional, organism-based. The conditions noted are these: Homo sapiens. The procedure, abridged: (§2)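 AR-PDX 118b cells (1×10^5) injected via intra-femoral artery in male SCID mice (8–9 weeks). After 2 weeks, 10 mg/kg/day ip or vehicle for 4 weeks (n = 9/group). X-ray imaging every two weeks. At the end, femurs CT-scanned (5 per group) with 3D-reconstruction tumor size, and H&E histology used for tumor/femur area ratio.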

Assay [6] deals with LNCaP. Briefly: Antitumor activity against human LNCaP cells xenografted in SCID mouse assessed as reduction in tumor growth at 10 mg/kg,ip administration measured after 4 weeks. The arrangement: scale not given: the % may be the effect or the level left. The format is functional. Put shortly:
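Male SCID mice received 1×10^7 LNCaP cells subcutaneously under the back skin on both sides. Daily i.p. dosing at 10 mg/kg or vehicle began 4 weeks after inoculation and ran for 4 weeks. Tumor length and width were measured weekly, and size was calculated as length × width × width/2.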

In assay [7] the test system is MDA-PCa-118b. Briefly: Antitumor activity against patient derived MDA-PCa-118b cells xenografted in SCID mouse assessed as reduction in tumor burden in femur at 10 mg/kg,ip administration measured after 4 weeks by CT imaging analysis. Format: functional, organism-based. The conditions noted are these: Homo sapiens. Put shortly: as §2
The subject of assay [8] is MDA-PCa-118b. Put plainly: Antitumor activity against patient derived MDA-PCa-118b cells xenografted in SCID mouse assessed as reduction in bone metastasis at 10 mg/kg,ip administration measured after 4 weeks by X-ray imaging analysis. Format: functional, organism-based. The conditions noted are these: Homo sapiens. The procedure, abridged:
as §2

The subject of assay [9] is MDA-PCa-118b. Briefly: Antitumor activity against patient derived MDA-PCa-118b cells xenografted in SCID mouse assessed as reduction in bone damage at 10 mg/kg,ip administration measured after 4 weeks by X-ray imaging analysis. The format is functional, organism-based. The conditions noted are these: Homo sapiens. Put shortly:
as §2

Assay [10] concerns LNCaP. Put plainly: Cytotoxicity against human LNCaP cells assessed as inhibition of cell growth incubated for 72 hrs by MTT assay. The format is functional, cell-based. Put shortly:
(§3)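 Cells seeded and grown to 70–80% confluence, then exposed for 72 h to a titration series (0.2–1000 nM). Viability read by MTT relative to untreated cells, with 6 replicates per concentration. IC50 fitted with a Hill-slope model.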

For assay [11], the system named is PANC-1. Put plainly: Cytotoxicity against human PANC-1 cells assessed as inhibition of cell growth incubated for 72 hrs by MTT assay. The format is functional, cell-based. The conditions noted are these: PANC-1, 72 h. Put shortly: as §3
Assay [12] can be described thus: Antitumor activity against patient derived MDA-PCa-118b cells xenografted in SCID mouse assessed as reduction in femur volume at 10 mg/kg,ip administration measured after 4 weeks by CT imaging analysis. The format is functional, Homo sapiens. The arrangement: scale not given: the % may be the effect or the level left. The procedure, abridged: as §2
Assay [13] has as its system LNCaP. Briefly: Antitumor activity against human LNCaP cells xenografted in SCID mouse assessed as reduction in Ki67 expression at 10 mg/kg,ip administration measured after 4 weeks by immunohistochemical analysis. Format: functional, organism-based. Put shortly:
as §1

Assay [14] concerns MDA-MB-468. Put plainly: Cytotoxicity against human MDA-MB-468 cells assessed as inhibition of cell growth incubated for 72 hrs by MTT assay. The format is functional, cell-based. The conditions noted are these: MDA-MB-468, 72 h. Put shortly:
as §3

For assay [15], the system named is LNCaP. Put plainly: Antitumor activity against human LNCaP cells xenografted in SCID mouse assessed as increase in mouse survival at 10 mg/kg,ip administration measured after 4 weeks. Format: functional, organism-based. Put shortly:
(§4)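 LNCaP cells (1×10^7) injected subcutaneously on both flanks of male SCID mice. From 4 weeks post-inoculation, 10 mg/kg ip daily for 4 weeks or vehicle (n = 10 vs 11). Caliper tumor size measured weekly (length × width²/2); survival endpoint at tumor diameter 3 cm.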

The test system of assay [16] is LNCaP. Briefly: Antitumor activity against human LNCaP cells xenografted in SCID mouse assessed as reduction in tumor growth at 10 mg/kg,ip administration measured after 1 week. Format: functional, organism-based. The conditions noted are these: time 1.0 weeks. The procedure, abridged:
as §4

In assay [17] the test system is BT-474. Briefly: Cytotoxicity against human BT-474 cells assessed as inhibition of cell growth incubated for 72 hrs by MTT assay. The format is functional, cell-based. The conditions noted are these: BT-474, 72 h. The procedure, abridged:
as §3

The nature of assay [18]: Antitumor activity against patient derived MDA-PCa-118b cells xenografted in SCID mouse assessed as reduction in ratio of tumor area to femur area at 10 mg/kg,ip administration measured after 4 weeks by CT imaging analysis. Format: functional, Homo sapiens. Set-up: scale not given: the % may be the effect or the level left. Put shortly:
as §2

For the compound `C/C(=N\N=c1/[nH]c2cc(F)c(F)cc2n1C)c1ncccn1`, the 50% inhibitory concentration (IC50) in assay [1] came out at 3.3 nM; in assay [10], 11 nM; in assay [11] it was 8 nM; in assay [14], 32 nM; in [17], 1 nM. Further, the outcome in [2], in [5], in assay [7], in assay [8], in assay [9] and in assay [13] was Active. In addition, the result in [15] and in assay [16] was Active. In addition, the Activity in assay [3] is 10%; in assay [4], more than 50%; in [6] it was more than 65%; in assay [12], more than 55%; in [18], more than 50%.
